From ChEMBL document CHEMBL1159005, “Inhibitory effects of flavonoids on Moloney murine leukemia virus reverse transcriptase activity” (J Nat Prod, 1992)

Key:
[1] = tested on: Moloney murine leukemia virus; experiment: Inhibition of Moloney murine leukemia virus reverse transcriptase using (riboadenylic acid)n(deoxythymidylic acid)12-18 as template primer by liquid scintillation counting
Outline: (§1)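 30 μl mix of 50 mM Tris-HCl pH 8.3, 75 mM KCl, 10 mM DTT, 3 mM MgCl₂, 3 μg nuclease-free BSA, 0.5 μg template-primer, 2 mM dTTP or dGTP with 0.5 μCi matching [³H]-dNTP, and 5 units MMLV RT. Incubated 37° for 30 min, stopped with EDTA. Duplicate aliquots spotted on DE-81 paper, washed, and counted by liquid scintillation.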

[2] = tested on: Moloney murine leukemia virus; experiment: Inhibition of Moloney murine leukemia virus reverse transcriptase using (ribocytidylic acid)n(deoxyguanylic acid)12-18 as template primer by liquid scintillation counting; outline: as §1
[3] = Selectivity for Moloney murine leukemia virus reverse transcriptase over Escherichia coli DNA polymerase 1

Which ID50 [1] does the source give for `O=c1cc(-c2ccccc2)oc2cc(O)ccc12` here?
Its ID50 is over 420 µM.

And the ID50 [2]?
The ID50 was over 420 µM.

For `O=C1CC(c2ccccc2)Oc2ccccc21` (stereo not drawn), which ID50 [1] is on record?
Its ID50 is over 446 µM.

And the ID50 [2]?
The ID50 was over 446 µM.

With `O=c1c(O)c(-c2ccccc2)oc2ccccc12` as the molecule, how does the ID50 [1] read?
The ID50 was over 420 µM.

What about the ID50 [2] of the same molecule?
Its ID50 is over 420 µM.

With `O=C1c2c(O)cc(O)cc2OC(c2ccc(O)c(O)c2)C1O` (racemic) as the molecule, how does the ID50 [1] read?
The ID50 was 2.43 µM.

And the ID50 [2]?
The ID50 was 2.46 µM.

What about the fold change (FC) [3] of the same molecule?
The fold change (FC) was 10.

With `C[C@@H]1O[C@@H](OC[C@H]2O[C@@H](Oc3c(-c4ccc(O)c(O)c4)oc4cc(O)cc(O)c4c3=O)[C@H](O)[C@@H](O)[C@@H]2O)[C@H](O)[C@H](O)[C@H]1O` as the molecule, how does the ID50 [1] read?
The ID50 was 7.27 µM.

What about the ID50 [2] of the same molecule?
Its ID50 is 7.33 µM.

With `O=c1c(O)c(-c2ccc(O)cc2O)oc2cc(O)cc(O)c12` as the molecule, how does the ID50 [1] read?
The ID50 was 1.03 µM.

And the ID50 [2]?
The ID50 was 1.01 µM.

And the fold change (FC) [3]?
The fold change (FC) was 10.

What does the source list for `COc1ccc([C@@H]2CC(=O)c3c(O)cc(O)cc3O2)cc1O`?
ID50 [1]: 20.9 µM; ID50 [2]: 22.1 µM

With `O=c1c(O)c(-c2ccc(O)c(O)c2)oc2cc(O)cc(O)c12` as the molecule, how does the ID50 [1] read?
The ID50 was 0.2 µM.

And the ID50 [2]?
Its ID50 is 0.17 µM.

And the fold change (FC) [3]?
The fold change (FC) was 10.

What does the source list for `C[C@H]1O[C@@H](Oc2c(-c3cc(O)c(O)c(O)c3)oc3cc(O)cc(O)c3c2=O)[C@@H](O)[C@@H](O)[C@@H]1O`?
ID50 [1]: 10.1 µM; ID50 [2]: 9.69 µM

What does the source list for `Oc1cc(O)c2c(c1)O[C@H](c1ccc(O)c(O)c1)[C@H](O)C2`?
ID50 [1]: 2.58 µM; ID50 [2]: 2.65 µM

With `O=c1c(O)c(-c2cc(O)c(O)c(O)c2)oc2cc(O)cc(O)c12` as the molecule, how does the ID50 [1] read?
The ID50 was 0.25 µM.

And the ID50 [2]?
The ID50 was 0.28 µM.

And the fold change (FC) [3]?
The fold change (FC) was 10.

What does the source list for `O=c1c(O)c(-c2ccc(O)cc2)oc2cc(O)cc(O)c12`?
ID50 [1]: 1.22 µM; ID50 [2]: 1.29 µM; fold change (FC) [3]: 10

For `Oc1cc(O)c2c(c1)O[C@H](c1ccc(O)c(O)c1)[C@@H](O)C2`, which ID50 [1] is on record?
The ID50 was 2.75 µM.

What about the ID50 [2] of the same molecule?
Its ID50 is 2.86 µM.

Which results are given for `O=c1c(O)c(-c2ccc(O)c(O)c2)oc2cc(O)ccc12`?
ID50 [1]: 0.28 µM; ID50 [2]: 0.24 µM
